# Data reported in ChEMBL document CHEMBL2062450, “New cytosine derivatives as inhibitors of DNA methylation” (Eur J Med Chem, 2012).
# The source made the active and inactive calls. No cut-off for these calls is given here.
# Key:
# [1] = biological target: T1, Orphan methyltransferase M.SssI (Spiroplasma monobiae, UniProt P15840); test: Uncompetitive inhibition of Spiroplasma sp. MQ1 SssI methyltransferase using pUC18 as substrate measured for 10 mins by Cornish-Bowden's plot analysis
# In short: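 M.SssI reaction in 10 mM Tris-HCl pH 7.9 with 50 mM NaCl, 10 mM DTT, 2 mM [3H]CH3-SAM, 1 U enzyme and pUC18 (0.1, 0.5 or 1 µg). Run at 37 °C for 1–10 min to get V0. Ki' obtained by Cornish-Bowden method, plotting S/V against inhibitor concentration. Duplicates.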
# [2] = biological target: T1, Orphan methyltransferase M.SssI; test: Competitive inhibition of Spiroplasma sp. MQ1 SssI methyltransferase using pUC18 as substrate measured for 10 mins by Dixon plot analysis
# In short: (§1)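 M.SssI reaction in 10 mM Tris-HCl pH 7.9 with 50 mM NaCl, 10 mM DTT, 2 mM [3H]CH3-SAM, 1 U enzyme and pUC18 plasmid (0.1, 0.5 or 1 µg). Run at 37 °C for 1, 3, 5 and 10 min with inhibitor present to get initial rates V0 (nM/min). Ki taken from Dixon plot. Reactions repeated twice.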
# [3] = biological target: T2, DNA (cytosine-5)-methyltransferase 1 (Homo sapiens, UniProt P26358); test: Inhibition of DNMT1 in human HeLa cell nuclear extract assessed as methylated substrate level at 10 uM by ELISA
# In short: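 HeLa nuclear extract (cells grown to 80% confluency; protein by Bradford) with hemimethylated DNA substrate, incubated 1 h with or without inhibitor. Methylated product detected by ELISA with anti-5-methylcytosine antibody, colorimetric read-out at 450 nm. Each experiment repeated twice.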
# HeLa = test: Inhibition of DNA methylation in human HeLa cells assessed as reduction of 5-methylcytosine level using [gamma-32P]ATP after 72 hrs; assay type: functional, cell-based
# In short: (§2)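 HeLa (RPMI-1640) and HEK293 (DMEM) cells, medium with 10% FBS, antibiotics and vitamin mix. Seeded at 1.25 × 10⁵ per well and exposed 72 h at 37 °C, 5% CO2 to 1, 10 or 100 µM. DNA digested with micrococcal nuclease and spleen phosphodiesterase, then 5'-labelled with [γ-32P]ATP and T4 polynucleotide kinase. 3'-phosphate removed with nuclease P1. Nucleotides resolved by 2D cellulose TLC. Methylation given as m5C/(m5C+dC+dT) × 100.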
# HEK293 = test: Inhibition of DNA methylation in human HEK293 cells assessed as reduction of 5-methylcytosine level using [gamma-32P]ATP after 72 hrs; assay type: cell-based; conditions: HEK293, 72 h; in short: as §2
# [4] = biological target: T1, Orphan methyltransferase M.SssI; test: Non-competitive inhibition of Spiroplasma sp. MQ1 SssI methyltransferase using pUC18 as substrate measured for 10 mins by Dixon plot analysis; in short: as §1
# [5] = biological target: T2, DNA (cytosine-5)-methyltransferase 1; test: Inhibition of DNMT1 in human HeLa cells assessed as 2'-deoxyadenosine phosphate level by two-dimensional thin layer chromatography analysis; assay type: cell-based; conditions: in the assay text read “5-methylcytosine level” for “2'-deoxyadenosine phosphate level”; in short: as §2
# [6] = biological target: T2, DNA (cytosine-5)-methyltransferase 1; test: Inhibition of DNMT1 in human HeLa cells assessed as 5-methyl-2'-deoxycytosine phosphate level by two-dimensional thin layer chromatography analysis; assay type: cell-based; in short: as §2
# [7] = biological target: T2, DNA (cytosine-5)-methyltransferase 1; test: Inhibition of DNMT1 in human HeLa cells assessed as 2'-deoxycytosine phosphate level by two-dimensional thin layer chromatography analysis; assay type: cell-based; in short: as §2
# [8] = biological target: T2, DNA (cytosine-5)-methyltransferase 1; test: Inhibition of DNMT1 in human HeLa cells assessed as 2'-deoxytymidine phosphate level by two-dimensional thin layer chromatography analysis; assay type: cell-based; in short: as §2
# [9] = biological target: T2, DNA (cytosine-5)-methyltransferase 1; test: Inhibition of DNMT1 in human HeLa cells assessed as 2'-deoxyguanosine phosphate level by two-dimensional thin layer chromatography analysis; assay type: cell-based; in short: as §2
# [10] = biological target: T2, DNA (cytosine-5)-methyltransferase 1; test: Inhibition of DNMT1 in human HeLa cell nuclear extract assessed as methylated substrate level at 100 uM by ELISA
# [11] = biological target: T1, Orphan methyltransferase M.SssI; test: Inhibition of Spiroplasma sp. MQ1 SssI methyltransferase-mediated DNA cytosine methylation using pUC18 as substrate and [3H]CH3-SAM measured up to 10 mins
# In short: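 Tritium-incorporation assay with SssI methyltransferase, pUC18 plasmid (0.1–1 µg) and 2 mM [3H]CH3-SAM. Buffer is 10 mM Tris-HCl pH 7.9, 50 mM NaCl, 10 mM DTT. Sampled at 1, 3, 5 and 10 min at 37 °C to give initial velocity V0. Reactions done twice.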
# [12] = biological target: T2, DNA (cytosine-5)-methyltransferase 1; test: Inhibition of DNMT1 in human HeLa cell nuclear extract assessed as methylated substrate level by ELISA
# T2 sequence (P26358 whole entry): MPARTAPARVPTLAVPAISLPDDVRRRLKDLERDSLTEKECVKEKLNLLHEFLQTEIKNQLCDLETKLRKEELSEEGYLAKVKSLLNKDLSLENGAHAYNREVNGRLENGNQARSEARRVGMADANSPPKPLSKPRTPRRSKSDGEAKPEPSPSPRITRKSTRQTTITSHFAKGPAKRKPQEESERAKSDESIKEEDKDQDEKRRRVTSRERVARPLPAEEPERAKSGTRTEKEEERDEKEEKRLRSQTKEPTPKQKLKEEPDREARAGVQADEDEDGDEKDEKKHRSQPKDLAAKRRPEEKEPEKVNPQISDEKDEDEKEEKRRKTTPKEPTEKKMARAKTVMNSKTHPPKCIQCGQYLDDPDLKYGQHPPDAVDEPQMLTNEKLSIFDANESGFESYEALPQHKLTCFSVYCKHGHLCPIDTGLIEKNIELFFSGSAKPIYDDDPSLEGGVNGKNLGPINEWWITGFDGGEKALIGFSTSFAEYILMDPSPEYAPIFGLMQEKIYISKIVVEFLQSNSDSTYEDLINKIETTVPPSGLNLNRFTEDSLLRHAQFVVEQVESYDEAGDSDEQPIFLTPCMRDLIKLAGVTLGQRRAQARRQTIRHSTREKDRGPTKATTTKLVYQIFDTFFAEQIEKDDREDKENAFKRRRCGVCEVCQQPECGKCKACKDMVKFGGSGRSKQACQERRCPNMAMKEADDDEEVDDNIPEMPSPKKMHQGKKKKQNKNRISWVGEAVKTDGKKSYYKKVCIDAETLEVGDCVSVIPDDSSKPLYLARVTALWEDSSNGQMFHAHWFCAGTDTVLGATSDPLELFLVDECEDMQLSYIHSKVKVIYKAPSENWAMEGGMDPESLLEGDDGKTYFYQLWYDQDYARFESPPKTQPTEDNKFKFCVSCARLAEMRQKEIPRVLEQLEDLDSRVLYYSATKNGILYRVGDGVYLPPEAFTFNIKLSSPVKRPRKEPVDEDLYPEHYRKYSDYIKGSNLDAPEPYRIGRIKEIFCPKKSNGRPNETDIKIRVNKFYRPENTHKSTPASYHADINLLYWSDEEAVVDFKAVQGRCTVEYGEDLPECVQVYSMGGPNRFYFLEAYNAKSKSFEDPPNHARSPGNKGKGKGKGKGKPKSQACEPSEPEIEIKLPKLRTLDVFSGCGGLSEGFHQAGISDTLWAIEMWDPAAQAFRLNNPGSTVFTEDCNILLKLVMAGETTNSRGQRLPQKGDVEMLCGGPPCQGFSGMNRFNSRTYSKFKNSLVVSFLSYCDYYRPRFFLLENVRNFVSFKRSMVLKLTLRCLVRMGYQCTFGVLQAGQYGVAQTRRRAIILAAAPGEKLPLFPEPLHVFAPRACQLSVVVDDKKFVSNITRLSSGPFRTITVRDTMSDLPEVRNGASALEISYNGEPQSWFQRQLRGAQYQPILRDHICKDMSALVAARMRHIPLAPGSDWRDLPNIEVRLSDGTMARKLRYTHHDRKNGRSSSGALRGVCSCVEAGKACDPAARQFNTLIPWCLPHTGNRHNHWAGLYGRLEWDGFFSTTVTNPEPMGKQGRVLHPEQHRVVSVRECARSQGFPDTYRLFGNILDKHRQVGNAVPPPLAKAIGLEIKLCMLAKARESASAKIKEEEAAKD
# T1 sequence (P15840 whole entry): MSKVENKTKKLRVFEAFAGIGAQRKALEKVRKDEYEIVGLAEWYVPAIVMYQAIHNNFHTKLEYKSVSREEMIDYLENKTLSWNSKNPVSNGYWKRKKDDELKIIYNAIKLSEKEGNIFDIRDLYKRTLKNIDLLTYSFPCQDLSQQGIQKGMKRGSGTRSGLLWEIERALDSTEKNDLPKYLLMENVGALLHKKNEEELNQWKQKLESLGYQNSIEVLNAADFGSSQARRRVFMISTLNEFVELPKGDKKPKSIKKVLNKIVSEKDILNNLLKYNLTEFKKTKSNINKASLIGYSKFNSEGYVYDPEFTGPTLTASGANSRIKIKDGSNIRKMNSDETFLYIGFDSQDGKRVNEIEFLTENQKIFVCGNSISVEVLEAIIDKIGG
smiles,measurement,setting,value
CCC/C=N/c1cc[nH]c(=O)n1,Ki,[1],800 µM
O=c1ncc(CS(=O)(=O)O)c(NCc2ccccc2)[nH]1,Ki,[2],33 µM
O=c1nc(NCc2cccnc2)cc[nH]1,Ki,[2],400 µM
O=c1nc(NCc2ccc(CO)o2)cc[nH]1,Ki,[2],700 µM
O=Cc1c[nH]c(=O)nc1NCc1ccco1,Ki,[2],83 µM
O=C(O[C@@H]1Cc2c(O)cc(O)cc2O[C@@H]1c1cc(O)c(O)c(O)c1)c1cc(O)c(O)c(O)c1 [EPIGALOCATECHIN GALLATE],Ki,[2],0.028 µM
same,inhibition,[3],42%
CC(=O)OCc1c[nH]c(=O)nc1NCc1ccccc1,Ki,[2],23 µM
CC/C=N/c1cc[nH]c(=O)n1,Ki,[1],3400 µM
O=c1nc(NCc2ccco2)cc[nH]1,Ki,[2],70 µM
O=Cc1cnc(=O)[nH]c1NCc1ccccc1,Ki,[2],35 µM
CCCCNc1ccnc(=O)[nH]1,Ki,[1],1000 µM
CCNc1cc[nH]c(=O)n1,Ki,[1],6000 µM
Cc1c[nH]c(=O)nc1NCc1ccco1,Ki,[2],15 µM
same,IC50,HeLa,88 µM
same,IC50,HEK293,> 100 µM
O=c1nc(NCc2ccccc2[N+](=O)[O-])cc[nH]1,Ki,[4],6400 µM
O=c1nc(NCc2ccccc2)cc[nH]1,Ki,[2],10 µM
same,IC50,HeLa,31 µM
same,IC50,HEK293,> 100 µM
same,inhibition,[5],Active
same,inhibition,[6],Active
same,inhibition,[7],Active
same,inhibition,[8],Active
same,inhibition,[9],Active
Cc1c[nH]c(=O)nc1NCc1ccccc1,Ki,[2],3.6 µM
O=c1nc(NCc2ccco2)c(CO)c[nH]1,Ki,[2],440 µM
Cc1cn([C@H]2C[C@H](O)[C@@H](CO)O2)c(=O)nc1NCc1ccco1,Ki,[2],250 µM
Cc1ccc(S(=O)(=O)Nc2cc[nH]c(=O)n2)cc1,Ki,[2],550 µM
O=C1N=C(NCc2ccccc2)NCN1,Ki,[2],20 µM
CC(=O)OCc1c[nH]c(=O)nc1NCc1ccco1,Ki,[2],50 µM
Cc1ccc(CNc2cc[nH]c(=O)n2)cc1,Ki,[2],26 µM
O=C(O)[C@H](Cc1c[nH]c2ccccc12)N1C(=O)c2ccccc2C1=O,Ki,[2],0.23 µM
same,inhibition,[10],11%
O=c1nc(NCc2ccco2)ccn1[C@H]1C[C@H](O)[C@@H](CO)O1,Ki,[2],170 µM
C/C=N/c1cc[nH]c(=O)n1,Ki,[1],5600 µM
O=c1nc(NCc2ccccc2)c(CO)c[nH]1,Ki,[2],135 µM
O=C1N=C(NCc2ccco2)NCN1,IC50,[11],2.73 µM
same,Ki,[2],0.7 µM
same,IC50,[12],22 µM
same,inhibition,[12],Dose-dependent effect
same,inhibition,[3],55%
same,IC50,HeLa,26 µM
same,IC50,HEK293,75 µM
same,inhibition,[5],Active
same,inhibition,[6],Active
same,inhibition,[7],Active
same,inhibition,[8],Active
same,inhibition,[9],Active
O=c1ncc(CS(=O)(=O)O)c(NCc2ccco2)[nH]1,Ki,[2],112 µM
CCCCNCc1c[nH]c(=O)nc1NCc1ccco1,Ki,[2],960 µM
Nc1nc[nH]c(=O)n1,Ki,[2],5500 µM
